Measured values as given in ChEMBL document CHEMBL3875168, “Synthesis and apoptosis inducing studies of triazole linked 3-benzylidene isatin derivatives” (Eur J Med Chem, 2016).
Activity calls are given as the source filed them. The calls are words filed in the database; no cut-off is given here.

Experiments:
[1] = Cytotoxicity against human HeLa cells assessed as cell growth inhibition after 48 hrs by MTT assay; type: functional, cell-based
Summary of the method: (§1)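 Cell lines (NCCS) grown in DMEM or RPMI with 10% FBS and antibiotic-antimycotic at 37 °C, 5% CO2, 90% humidity. Cells seeded at 3-5×10^3 per well, treated 48 h with serial dilutions in medium beside vehicle control. Medium replaced with MTT (0.5 mg/mL) for 4 h, absorbance read at 570 nm. IC50 taken from concentration-response curves; sunitinib served as reference.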

DU-145 [2] = assay: Induction of apoptosis in human DU145 cells assessed as formation of fragmented nuclei at 2.5 to 5 uM after 48 hrs by DAPI staining based fluorescence microscopic method; type: functional, cell-based
Summary of the method: (§2)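 DU145 treated for 48 h, PBS-washed, permeabilized with 0.1% Tween 20 for 10 min and stained with 1 μM DAPI. Nuclear morphology of control and treated cells viewed by fluorescence microscopy (excitation 359 nm, emission 461 nm) at 200x.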

[3] = Cytotoxicity against human DU145 cells assessed as cell growth inhibition after 48 hrs by MTT assay; type: functional, cell-based; details: DU-145, 48 h; summary of the method: as §1
DU-145 [4] = assay: Induction of apoptosis in human DU145 cells assessed as increase in cytochrome c level after 48 hrs by Western blot analysis; type: functional, cell-based
DU-145 [5] = assay: Induction of apoptosis in human DU145 cells assessed as early apoptotic cells at 1.25 uM after 24 hrs by Annexin V-FITC/propidium iodide staining based flow cytometry (reference value: 2.14%); type: functional
DU-145 [6] = assay: Induction of apoptosis in human DU145 cells assessed as necrotic cells at 2.5 uM after 24 hrs by Annexin V-FITC/propidium iodide staining based flow cytometry (reference value: 2.14%); type: functional
[7] = Cytotoxicity against human A549 cells assessed as cell growth inhibition after 48 hrs by MTT assay; type: functional, cell-based; details: A549, 48 h; summary of the method: as §1
[8] = Cytotoxicity against human PC3 cells assessed as cell growth inhibition after 48 hrs by MTT assay; type: functional, cell-based; details: PC-3, 48 h; summary of the method: as §1
DU-145 [9] = assay: Induction of mitochondrial membrane potential loss in human DU145 cells at 5 uM after 24 hrs by flow cytometry (reference value: 5.39%); type: functional
DU-145 [10] = assay: Induction of apoptosis in human DU145 cells assessed as formation of pyknotic nuclei at 2.5 to 5 uM after 48 hrs by DAPI staining based fluorescence microscopic method; type: functional, cell-based; summary of the method: as §2
DU-145 [11] = assay: Induction of morphological changes in human DU145 cells assessed as cell shrinkage at 1.25 to 5 uM after 48 hrs by acridine orange/ethidium bromide-dual staining based fluorescence microscopic method; type: functional
Summary of the method: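 DU145 plated at 1×10^6 cells/mL, treated at several concentrations and kept 48 h at 37 °C in 5% CO2. Equal volumes of acridine orange and ethidium bromide (10 μg/mL) added, and cells imaged within 10 min by fluorescence microscopy (excitation 488 nm, emission 550 nm) at 200x.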

DU-145 [12] = assay: Induction of apoptosis in human DU145 cells assessed as viable cells at 1.25 uM after 24 hrs by Annexin V-FITC/propidium iodide staining based flow cytometry (reference value: 90.32%); type: functional; details: DU-145, 24 h, read-out: Activity
DU-145 [13] = assay: Induction of apoptosis in human DU145 cells assessed as increase in Bax level after 48 hrs by Western blot analysis; type: functional, cell-based
[14] = Cell cycle arrest in human DU145 cells assessed as accumulation at sub G1 phase at 2.5 uM after 24 hrs by propidium iodide staining-based flow cytometry (reference value: 0.65%); type: functional; details: DU-145
Summary of the method: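 Compound given to DU145 at 2.5 and 5.0 μM for 24 h alongside untreated cells. Cells harvested, PBS-washed, fixed in ice-cold 70% ethanol, then stained 30 min at 37 °C in the dark with propidium iodide (50 μg/mL) plus RNase A (20 μg/mL) in 0.1% Triton X-100. About 10000 events per sample read by flow cytometry; a representative of three independent experiments is shown.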

Which IC50 [1] does the source give for O=C1Nc2ccc(C(c3ccccc3)c3ccccc3)cc2/C1=C/c1cccc(OCc2cn(Cc3ccccc3)nn2)c1 here?
Its IC50 is 4.28 µM.

What about the Activity (DU-145 [2]) of the same compound?
The Activity was “Active”.

What about the IC50 [3] of the same compound?
The IC50 was 3.7 µM.

And the Activity (DU-145 [4])?
Its Activity is “Active”.

What about the Activity (DU-145 [5]) of the same compound?
Its Activity is 12.6%.

What about the Activity (DU-145 [6]) of the same compound?
Its Activity is 4.41%.

And the IC50 [7]?
The IC50 was 14.7 µM.

What about the IC50 [8] of the same compound?
The IC50 was 17.2 µM.

And the Activity (DU-145 [9])?
The Activity was 99.7%.

And the Activity (DU-145 [10])?
The Activity was “Active”.

What about the Activity (DU-145 [11]) of the same compound?
Its Activity is “Active”.

And the viability at 1.25 µM (DU-145 [12])?
Its viability at 1.25 µM is 76.5%.

What about the Activity (DU-145 [13]) of the same compound?
The Activity was “Active”.

What about the Activity [14] of the same compound?
The Activity was 27.6%.
